ChEMBL document CHEMBL4152266, “Insight into structural requirements for selective and/or dual CXCR3 and CXCR4 allosteric modulators” (Eur J Med Chem, 2018)
Active and inactive are the calls of the source. The rule behind the calls is not given here.

Key:
[1] = target: T1, C-X-C chemokine receptor type 3 (Homo sapiens) (UniProt P49682); experiment: Negative allosteric modulation of CXCR3 (unknown origin) expressed in HEK293T cells assessed as inhibition of CXCL11-induced reduction in forskolin-mediated cAMP accumulation at 10 uM after 20 mins by BRET assay relative to control; type: functional, cell-based
T1 sequence (whole entry): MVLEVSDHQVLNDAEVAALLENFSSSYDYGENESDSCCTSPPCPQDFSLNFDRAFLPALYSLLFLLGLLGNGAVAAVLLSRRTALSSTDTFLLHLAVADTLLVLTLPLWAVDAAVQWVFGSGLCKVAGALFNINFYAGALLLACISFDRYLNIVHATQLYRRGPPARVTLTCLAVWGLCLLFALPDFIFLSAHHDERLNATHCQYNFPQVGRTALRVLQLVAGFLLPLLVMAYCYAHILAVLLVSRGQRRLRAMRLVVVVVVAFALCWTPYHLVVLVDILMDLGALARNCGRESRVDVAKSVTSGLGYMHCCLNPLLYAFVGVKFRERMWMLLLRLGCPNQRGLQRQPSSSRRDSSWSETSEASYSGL
How it was run: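 CXCR3 antagonism in whole-cell BRET cAMP assay, compounds at 10 µM. NetBRET signal expressed as percent, scaled between CXCL11 50 nM (100%) and cRAMX3 10 µM (0%). Mean ± S.E.M. of three experiments in triplicate.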

[2] = target: T2, C-X-C chemokine receptor type 4 (Homo sapiens, UniProt P61073); experiment: Negative allosteric modulation of CXCR4 in human CD4+ T cells assessed as inhibition of CXCL12-induced migration at 150 uM preincubated for 1 hr followed by CXCL12 addition measured after 3 hrs by flow cytometry based transwell assay relative to control; type: functional, cell-based
How it was run: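 Isolated human CD4+ T cells, CXCR4 expression checked by flow cytometry, pre-treated with compound at 150 µM, then transwell migration toward CXCL12. Migrated cells in the lower chamber counted by flow cytometry over 60 s. Mean ± SD of four independent experiments; unpaired t test.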

[3] = target: T2, C-X-C chemokine receptor type 4; experiment: Negative allosteric modulation of CXCR4 (unknown origin) expressed in HEK293T cells assessed as inhibition of CXCL12-induced reduction in forskolin-mediated cAMP accumulation at 10 uM after 20 mins by BRET assay relative to control; type: functional, cell-based
How it was run: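 CXCR4 antagonism in BRET cAMP assay, compounds at 10 µM. NetBRET expressed as percent, scaled between CXCL12 20 nM (100%) and IT1t 10 µM (0%). Mean ± S.E.M. of three experiments in triplicate.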

[4] = target: T1, C-X-C chemokine receptor type 3 (Homo sapiens); experiment: Negative allosteric modulation of CXCR3 (unknown origin) expressed in HEK293T cells assessed as inhibition of CXCL11-induced reduction in forskolin-mediated cAMP accumulation after 20 mins by BRET assay; type: functional, cell-based
How it was run: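 CXCR3 dose-response in BRET cAMP assay against CXCL11 at 50 nM, cRAMX3 as reference. Data fitted with a ternary complex allosteric model to give pKB and cooperativity α. Mean ± S.E.M., three experiments in triplicate.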

[5] = target: T1, C-X-C chemokine receptor type 3 (Homo sapiens); experiment: (§1) Positive allosteric modulation of PK1-tagged CXCR3 (unknown origin) expressed in HEK293T cells co-expressing beta-arrestin/beta-Gal enzyme chimera assessed as increase in CXCL11-induced beta-arrestin recruitment at 10 uM after 4 hrs by chemiluminescence based beta-galactosidase reporter gene assay; type: functional, cell-based
How it was run: (§2)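 PathHunter β-arrestin 2 recruitment at CXCR3 by β-gal fragment complementation, chemiluminescent read-out, compounds at 10 µM. Inhibition mode is scaled between CXCL11 50 nM (100%) and (±)-NBI-74330 10 µM (full inhibition). Agonism tested without chemokine. Mean ± S.E.M., three experiments in triplicate.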

[6] = target: T1, C-X-C chemokine receptor type 3 (Homo sapiens); experiment: Negative allosteric modulation of CXCR3 in human PBMC assessed as inhibition of CXCL11-induced migration at 30 uM preincubated for 1 hr followed by CXCL11 addition measured after 3 hrs by flow cytometry based transwell assay relative to control; type: functional, cell-based
How it was run: (§3)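 Human PBMCs, CXCR3 expression confirmed by flow cytometry, pre-treated with compound (30 or 150 µM) then allowed to migrate toward CXCL11 in a transwell. Cells in the lower chamber counted by flow cytometry (60 s counts). Mean ± SD of four independent experiments; unpaired t test.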

[7] = target: T1, C-X-C chemokine receptor type 3 (Homo sapiens); experiment: Negative allosteric modulation of CXCR3 in human PBMC assessed as inhibition of CXCL11-induced migration at 150 uM preincubated for 1 hr followed by CXCL11 addition measured after 3 hrs by flow cytometry based transwell assay relative to control; type: functional, cell-based; how it was run: as §3
[8] = target: T2, C-X-C chemokine receptor type 4; experiment: Negative allosteric modulation of CXCR4 (unknown origin) expressed in HEK293T cells assessed as inhibition of CXCL12-induced reduction in forskolin-mediated cAMP accumulation after 20 mins by BRET assay; type: functional, cell-based
How it was run: (§4)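 Dose-response in CXCR4 BRET cAMP assay with CXCL12 at 20 nM, IT1t as reference. Analysis uses ternary complex allosteric model; where signal-to-noise was poor, nonlinear regression with Hill slope fixed at 1 gave approximate pEC50. Three experiments in triplicate.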

[9] = target: T2, C-X-C chemokine receptor type 4; experiment: Agonist activity at CXCR4 (unknown origin) expressed in HEK293T cells assessed as inhibition of forskolin-mediated cAMP accumulation after 20 mins by BRET assay; type: functional, cell-based; how it was run: as §4
[10] = target: T2, C-X-C chemokine receptor type 4; experiment: Positive allosteric modulation of CXCR4 (unknown origin) expressed in HEK293T cells assessed as increase in CXCL12-induced reduction in forskolin-mediated cAMP accumulation at 10 uM after 20 mins by BRET assay relative to control; type: functional, cell-based; parameters: scale not given: the % may be the effect or the level left
[11] = target: T1, C-X-C chemokine receptor type 3 (Homo sapiens); experiment: Agonist activity at PK1-tagged CXCR3 (unknown origin) expressed in HEK293T cells co-expressing beta-arrestin/beta-Gal enzyme chimera assessed as beta-arrestin recruitment at 10 uM after 4 hrs by chemiluminescence based beta-galactosidase reporter gene assay; type: functional, cell-based; how it was run: as §2
[12] = target: T2, C-X-C chemokine receptor type 4; experiment: Agonist activity at CXCR4 (unknown origin) expressed in HEK293T cells assessed as inhibition of forskolin-mediated cAMP accumulation at 10 uM after 20 mins by BRET assay; type: functional, cell-based
How it was run: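 Agonism screen in BRET-based cAMP assay, compounds at 10 µM applied without chemokine. For CXCR4, CXCL12 at 20 nM serves as positive control. Mean of three experiments, each in triplicate.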

[13] = target: T1, C-X-C chemokine receptor type 3 (Homo sapiens); experiment: Agonist activity at CXCR3 (unknown origin) expressed in HEK293T cells assessed as inhibition of forskolin-mediated cAMP accumulation at 10 uM after 20 mins by BRET assay; type: functional, cell-based
[14] = target: T1, C-X-C chemokine receptor type 3 (Homo sapiens); experiment: as §1, with “Negative” for “Positive”, “inhibition of” for “increase in”, “assay relative to control” for “assay”; type: functional, cell-based; how it was run: as §2
[15] = target: T1, C-X-C chemokine receptor type 3 (Homo sapiens); experiment: Negative allosteric modulation of CXCR3 (unknown origin) expressed in HEK293 cell membranes assessed as inhibition of CXCL11-induced [35S]GTPgammaS binding preincubated for 30 mins followed by [35S]GTPgammaS addition measured after 30 mins; type: functional
[16] = target: T2, C-X-C chemokine receptor type 4; experiment: Negative allosteric modulation of CXCR4 (unknown origin) expressed in HEK293 cell membranes assessed as inhibition of CXCL12-induced [35S]GTPgammaS binding preincubated for 30 mins followed by [35S]GTPgammaS addition measured after 30 mins; type: functional

T2 sequence (P61073 whole entry): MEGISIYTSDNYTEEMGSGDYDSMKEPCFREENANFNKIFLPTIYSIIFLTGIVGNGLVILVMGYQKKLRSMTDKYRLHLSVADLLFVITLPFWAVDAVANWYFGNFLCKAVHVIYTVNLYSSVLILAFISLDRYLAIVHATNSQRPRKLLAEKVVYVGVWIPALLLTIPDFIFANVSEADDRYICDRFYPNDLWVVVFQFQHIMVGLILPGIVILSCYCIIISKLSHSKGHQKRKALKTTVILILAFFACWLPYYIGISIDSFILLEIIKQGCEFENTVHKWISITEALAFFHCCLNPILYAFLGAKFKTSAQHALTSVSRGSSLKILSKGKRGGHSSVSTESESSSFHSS

Question: Which results are given for `COc1ccc(CN2CCN(C(=O)c3ccc(-n4cccn4)nc3)CC2)cc1`?
Answer: inhibition [1]: > 60%; inhibition [2]: > 80%; inhibition [3]: > 50%; pKb [4]: 6.15; Activity [5]: inactive; inhibition [6]: > 10%; inhibition [7]: > 20%; pKb [8]: 6.09

Question: Which EC50 [9] does the source give for `O=C(c1ccc(-n2cccn2)nc1)N1CCC(NCc2ccccc2)CC1` here?
Answer: 5.89 µM

Question: What about the Activity [10] of the same compound?
Answer: Active

Question: What about the Activity [11] of the same compound?
Answer: inactive

Question: What about the Activity [5] of the same compound?
Answer: inactive

Question: And the inhibition [12]?
Answer: Active

Question: And the inhibition [13]?
Answer: inactive

Question: Which inhibition [14] does the source give for `CCOc1ccc(-n2c(C(C)N(Cc3cccnc3)C(=O)Cc3ccc(F)c(C(F)(F)F)c3)nc3ncccc3c2=O)cc1` (racemic) here?
Answer: 100%

Question: What does the source list for `O=C(NC1CCN(Cc2ccc(F)c(F)c2)CC1)c1ccc(-n2cccn2)nc1`?
Answer: inhibition [1]: > 50%; Activity [11]: inactive; inhibition [6]: > 10%; inhibition [7]: > 20%; inhibition [13]: inactive

Question: Which results are given for `O=C(c1ccc(-n2cccn2)nc1)N1CCC(N(Cc2ccccc2)Cc2ccc(Cl)cc2)CC1`?
Answer: inhibition [14]: ≥ 20%; Activity [11]: inactive; inhibition [13]: inactive

Question: How did the inhibition [1] turn out when `CCOc1ccc(-n2c(C(C)N(CC3CCN(C)CC3)C(=O)Cc3ccc(F)c(C(F)(F)F)c3)nc3ncccc3c2=O)cc1` (stereo not given) was run?
Answer: 100%

Question: What about the pKb [4] of the same compound?
Answer: 7.33

Question: Which results are given for `O=C(NCCCN(Cc1ccccc1)c1ccccc1)c1ccc(-n2cccn2)nc1`?
Answer: inhibition [2]: > 80%; inhibition [3]: > 50%; Activity [5]: inactive; pKb [8]: 6.04

Question: Which results are given for `O=C(c1ccc(-n2cccn2)nc1)N1CCN(Cc2ccc(Cl)c(Cl)c2)CC1`?
Answer: inhibition [2]: > 80%; inhibition [3]: > 50%; Activity [5]: inactive; pKb [8]: 6.5

Question: What does the source list for `CCN(CCCNC(=O)c1ccc(-n2cccn2)nc1)c1ccccc1`?
Answer: inhibition [1]: inactive; inhibition [3]: inactive; pKb [15]: 8.82; pKb [16]: 8.72

Question: `O=C(c1ccc(-n2cccn2)nc1)N1CCN(Cc2ccc(Cl)cc2)CC1` was tested. Which inhibition [14] did it give?
Answer: inactive

Question: And the inhibition [1]?
Answer: > 60%

Question: What about the pKb [4] of the same compound?
Answer: 6.35

Question: What about the inhibition [6] of the same compound?
Answer: > 10%

Question: And the inhibition [7]?
Answer: > 20%

Question: Which results are given for `CC1(C)CN2C(CS/C(=N\C3CCCCC3)NC3CCCCC3)=CSC2=N1`?
Answer: Activity [10]: 100%; pKb [8]: 8.54

Question: Which results are given for `O=C(c1ccc(-n2cccn2)nc1)N1CCC(N(Cc2ccccc2)Cc2ccccc2)CC1`?
Answer: inhibition [14]: ≥ 20%; Activity [11]: inactive; inhibition [13]: inactive

Question: How did the EC50 [9] turn out when `O=C(NCCCNc1ccccc1)c1ccc(-n2cccn2)nc1` was run?
Answer: 9.55 µM

Question: And the Activity [5]?
Answer: inactive

Question: And the inhibition [12]?
Answer: Active

Question: What does the source list for `O=C(NCCCNc1ccc(Cl)cc1)c1ccc(-n2cccn2)nc1`?
Answer: Activity [5]: inactive; inhibition [12]: Active; pKb [8]: 4.64

Question: For `O=C(NCCCN(CCc1ccccc1)c1ccccc1)c1ccc(-n2cccn2)nc1`, which inhibition [2] is on record?
Answer: > 80%

Question: And the inhibition [3]?
Answer: > 50%

Question: What about the Activity [5] of the same compound?
Answer: inactive

Question: And the pKb [8]?
Answer: 6.13

Question: For `COc1ccc(CN(Cc2ccccc2)C2CCN(C(=O)c3ccc(-n4cccn4)nc3)CC2)cc1`, which inhibition [14] is on record?
Answer: ≥ 20%

Question: What about the inhibition [2] of the same compound?
Answer: 100%

Question: What about the inhibition [3] of the same compound?
Answer: > 50%

Question: And the Activity [11]?
Answer: inactive

Question: What about the Activity [5] of the same compound?
Answer: inactive

Question: What about the pKb [8] of the same compound?
Answer: 5.83

Question: What about the inhibition [13] of the same compound?
Answer: inactive

Question: With `O=C(NC1CCN(Cc2ccc(Cl)cc2)CC1)c1ccc(-n2cccn2)nc1` as the compound, how does the inhibition [1] read?
Answer: > 50%

Question: And the Activity [11]?
Answer: inactive

Question: What about the Activity [5] of the same compound?
Answer: inactive

Question: What about the inhibition [12] of the same compound?
Answer: Active

Question: What about the inhibition [6] of the same compound?
Answer: 80%

Question: And the inhibition [7]?
Answer: 80%

Question: What about the pKb [8] of the same compound?
Answer: 5.6

Question: And the inhibition [13]?
Answer: inactive

Question: For `O=C(c1ccc(-n2cccn2)nc1)N1CCC(N(Cc2ccccc2)Cc2ccc(Cl)c(Cl)c2)CC1`, which inhibition [1] is on record?
Answer: > 50%

Question: And the Activity [11]?
Answer: inactive

Question: What about the inhibition [6] of the same compound?
Answer: > 10%

Question: And the inhibition [7]?
Answer: > 20%

Question: What about the inhibition [13] of the same compound?
Answer: inactive

Question: For `O=C(c1ccc(-n2cccn2)nc1)N1CCC(N(Cc2ccccc2)Cc2ccc(F)c(F)c2)CC1`, which inhibition [14] is on record?
Answer: ≥ 20%

Question: What about the Activity [11] of the same compound?
Answer: inactive

Question: And the inhibition [13]?
Answer: inactive
